Screening data: PubChem, several laboratories
Shown are actives, neighbours in structure and some others; about 2.9% of the full set was active somewhere.
ZTA counter: ZTA (EBV) inhibition in EBNA-1 counter-screen | inhibition, % at 11 µM | ZTA-DNA binding, fluorescence polarization | hit rate 0.15% among 320,000 | P03206; in the data active = inhibition above about 33%
Target sequence (P03206 whole entry, looked up): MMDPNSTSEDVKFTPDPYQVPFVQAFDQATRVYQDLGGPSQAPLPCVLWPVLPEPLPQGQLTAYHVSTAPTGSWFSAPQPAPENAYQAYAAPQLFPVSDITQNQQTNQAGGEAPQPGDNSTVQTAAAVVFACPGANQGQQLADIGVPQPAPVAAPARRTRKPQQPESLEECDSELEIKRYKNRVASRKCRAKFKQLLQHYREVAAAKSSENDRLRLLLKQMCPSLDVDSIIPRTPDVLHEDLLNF
M18AAP inhibitor: blocks P. falciparum M18 aspartyl aminopeptidase | hit rate 1.2% among 290,000 | inhibition, % at 7.35 µM | recombinant PfM18AAP, H-Glu-NHMec fluorogenic cleavage;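 active = inhibition above the campaign mean inhibition over all tested compounds plus 3 SD, cut at about 28% in these data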;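 also: 0% = plate median of test compound wells and 100% = 2 mM ZnCl2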
PfGluPho inh: PfG6PD (Plasmodium falciparum) enzyme inhibition | PfGluPho enzyme, NADPH resazurin-diaphorase fluorescence | inhibition, % at 20 µM | hit rate 0.78% among 350,000;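 active = inhibition reaching at least a set limit at 20 µM in the primary screen, cut at about 59% in these data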;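 also: 0% = DMSO wells with substrate and 100% = DMSO wells lacking glucose-6-phosphate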
Apaf1 inhib: human Apaf-1 inhibition | O14727 | AID 489030 | reconstituted apoptosome caspase-3 activity, DEVD-Rh110 fluorescence | inhibition, % at 20 µM | hit rate 0.71% among 330,000; active = inhibition of at least 40% at 20 µM;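 also: plate controls were DMSO wells for no effect and DEVD-CHO caspase inhibitor wells for full effect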
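Assay system – apoptosome proteins · Medium – Hepes buffer, pH 7.5 · Also added – cytochrome c with DEVD-Rh110 · Timing – 30 min compound preincubation, 50 min activation, room temperature · Detection – Rh110 fluorescence, excitation 480 nm, emission 540 nm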
UBC13 inh: blocks human UBC13 polyubiquitin chain formation. P61088. TR-FRET. inhibition, % at 20 µM. hit rate 0.47% among 330,000. AID 485273; in the data active = inhibition above about 45%, passing the limit was not always enough
Target sequence (P61088 whole entry, looked up): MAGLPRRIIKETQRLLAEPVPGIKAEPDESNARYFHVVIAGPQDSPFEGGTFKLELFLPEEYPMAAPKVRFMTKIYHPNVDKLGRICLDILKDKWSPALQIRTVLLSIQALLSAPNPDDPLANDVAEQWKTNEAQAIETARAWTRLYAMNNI
EBNA-1 inhibitor: blocks EBNA-1 binding to DNA; EBNA-1 DNA binding, fluorescence polarization; inhibition, % at 14.8 µM; hit rate 0.34% among 300,000; in the data active = inhibition above about 28%
PfGluPho conf: PfG6PD inhibition, single-dose confirmed; shares compounds with PfGluPho inh; recombinant PfGluPho, NADPH-diaphorase-resazurin fluorescence; inhibition, % at 20 µM; hit rate 34% among 2,400;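 active = inhibition of at least 50% at 20 µM in any single replicate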;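 also: 0% = DMSO with substrate and 100% = DMSO lacking glucose-6-phosphate substrate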
Diaph ctr 10uM: diaphorase inhibition or oxidation at 10 uM NADPH; shares compounds with PfGluPho inh; diaphorase-coupled resazurin reduction, fluorescence, NADPH 10 uM; inhibition, % at 20 µM; hit rate 39% among 820; AID 504862;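 active = average inhibition reaching 50% or more with the compound at 20 µM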;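 also: resorufin red fluorescence formed as diaphorase reduces resazurin using NADPH; 0% = DMSO with enzyme and 100% = DMSO without enzyme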
Diaph ctr 30uM: inhibits diaphorase or oxidizes, flagging false PfG6PD hits; AID 504863; hit rate 29% among 820; shares compounds with PfGluPho inh; Diaphorase/resazurin coupled assay, resorufin fluorescence, 30 uM NADPH; inhibition, % at 20 µM;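 active = inhibition averaging 50% or more, tested at 20 µM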;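 also: 0% = DMSO with enzyme and 100% = DMSO wells lacking diaphorase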
Numbers without * were called inactive; nt = no result given.

SMILES | ZTA counter | M18AAP inhibitor | PfGluPho inh | Apaf1 inhib | UBC13 inh | EBNA-1 inhibitor | PfGluPho conf | others
CC(C)OCCCNC(=O)c1ccccc1NC(=O)C1=CSCCO1 | 12 | -8 | -11 | -6 | 2 | 8 | nt
c1ccc2cc(CNCc3cccc4ccccc34)ccc2c1 | -9 | 3 | -6 | -11 | 23 | 10 | nt
COc1cc(C(=O)Nc2scc(-c3ccccc3)c2C(=O)O)cc(OC)c1OC | -17 | -9 | 69* | 14 | -13 | 6 | 31
COc1ccccc1N(C(C)=O)C1=C(Cl)C(=O)c2ccccc2C1=O | nt | nt | 123* | nt | nt | nt | 115* | Diaph ctr 10uM=92*;Diaph ctr 30uM=92*
O=C(/C=C/c1ccccc1)Nc1cccc(C(=O)NCCCCc2ccccc2)c1 | nt | nt | 12 | nt | nt | nt | nt
Cc1cc(S(=O)(=O)Nc2nc(CN3CCOCC3)nc3sc4c(c23)CCC4)ccc1F | nt | nt | -14 | 2 | 11 | nt | nt
COc1ccc(CN2C=C3C(=O)C(C)(OC(=O)C4CCCC4)C(=O)C=C3C=C2c2ccsc2)cc1 (stereo unspecified) | -11 | nt | 67* | 20 | -39 | -8 | 38
CC(C)/C=C/CN1CCCC(N2CCN(c3cccc(Cl)c3)CC2)C1 (stereo unspecified) | nt | -2 | -10 | 4 | 4 | nt | nt
N#C/C(=C\c1ccccc1)C(=O)Nc1cccnc1 | -7 | 2 | -10 | 5 | -5 | -2 | nt
Cc1c[n+](C)ccc1CC1C([N+](=O)[O-])=C[N-]c2ncnn21 (stereo unspecified) | nt | 21 | 6 | nt | nt | nt | nt
CCOC(=O)c1sc(NC(=O)c2ccncc2)c(C#N)c1C | -3 | -1 | 78* | 1 | 0 | -1 | 45
COc1ccc(CCNc2nc(C)cc(C)c2C#N)cc1OC | -6 | -11 | 5 | 12 | 5 | -1 | nt
CCCCN1C(=O)C2ON(c3ccccc3C)C(c3ccco3)C2C1=O (stereo unspecified) | -6 | -15 | 73* | 17 | -1 | -11 | 19
Cc1cc(O)c(C)c(O)c1/C=N/NC(=O)c1cccnc1 | -24 | 23 | -9 | 3 | 1 | 3 | nt
CCc1cccc(NC(=O)CCCn2nc(CC)n3c(cc4occc43)c2=O)c1 | -6 | 6 | 22 | 2 | -3 | -6 | nt
COc1ccc(N2CCN(C(=O)COC(=O)CCOc3ccc(C)cc3)CC2)cc1 | -7 | nt | 14 | 11 | -5 | 4 | nt
Cc1ccc(-c2c(C(=O)N/N=C/c3ccco3)nnn2-c2nonc2N)cc1 | -10 | 7 | 62* | 38 | -13 | 3 | 46
COC(=O)c1c(NS(=O)(=O)c2ccccc2)csc1C | 10 | -8 | 91* | -6 | 9 | 9 | 78* | Diaph ctr 10uM=72*;Diaph ctr 30uM=56*
O=C(CSCc1ccc(Cl)cc1)N/N=C/c1ccco1 | 7 | 0 | 60* | 0 | -3 | 9 | 25
Nc1ccccc1SCC(=O)Nc1cccc2ccccc12 | -23 | 3 | 67* | 7 | 0 | -7 | 10
CC(OC(=O)c1nc(Cl)ccc1Cl)C(=O)NCc1ccccc1 (stereo unspecified) | nt | nt | -21 | nt | nt | nt | nt
CCOC(=O)C1(Cc2ccccc2Cl)CCN(Cc2csc(C(C)=O)c2)CC1 | 5 | 7 | 63* | 9 | 13 | 1 | 25
O=C1C(=Cc2cccc(O)c2O)SC(=S)N1CCCN1CCOCC1 | nt | nt | 70* | nt | nt | nt | 50* | Diaph ctr 10uM=-12;Diaph ctr 30uM=-6
COc1cccc(C(=O)Nc2nnc(S(=O)(=O)N(C)Cc3ccc(F)cc3)s2)c1 | 12 | -7 | 80* | 2 | 8 | -1 | 48
Cc1ccc(/C=C/C(=O)Nc2sc(C)c(C)c2C(=O)OC(C)C)o1 | 3 | -5 | 60* | 21 | -17 | 3 | 3
SMILES | ZTA counter | M18AAP inhibitor | PfGluPho inh | Apaf1 inhib | UBC13 inh | EBNA-1 inhibitor | PfGluPho conf | others
Cc1ccccc1NC(=O)Cc1nc(COC(=O)c2cc(Br)ccc2O)cs1 | 7 | nt | -2 | 27 | 16 | nt | nt
Nc1nc2c([N+](=O)[O-])cccc2s1 | 3 | -1 | -14 | 4 | -8 | -8 | nt
N#Cc1c(NC(=O)Cn2nc(C(F)(F)F)c3c2CCCC3)sc2c1CCC2 | 0 | 5 | 70* | 5 | -9 | 7 | 43
CC1=C(n2nnc([N+](=O)[O-])n2)C(c2cccnc2)C(C#N)=C(N)O1 (stereo unspecified) | -1 | 0 | 84* | -2 | 4 | 7 | 79* | Diaph ctr 10uM=48;Diaph ctr 30uM=49
N#Cc1ccc2c(c1)nnn2-c1ccccc1 | 3 | nt | 23 | -3 | -9 | -2 | nt
O=C(Nc1nnc(SCc2cccnc2)s1)C1CC(=O)N(c2ccc(F)cc2)C1 (stereo unspecified) | -7 | 3 | 2 | 7 | -11 | -7 | nt
COc1ccc(C)cc1N(CC(=O)NCCSCc1ccco1)S(=O)(=O)c1ccc(C)cc1 | -1 | 1 | 20 | 29 | -4 | -12 | nt
CN1CCN(S(=O)(=O)c2ccc(N3CCN(c4ccc(O)cc4)CC3)c([N+](=O)[O-])c2)CC1 | 3 | nt | 72* | 16 | -19 | -4 | 31
Cc1ccc(C(=O)Nc2scc(-c3ccccc3)c2C(=O)O)cc1 | -6 | nt | 105* | 10 | -3 | 2 | 47
CC(C)Oc1ccc(S(=O)(=O)N2CCOCC2)cc1NC(=O)Cc1cccs1 | 5 | nt | -3 | 11 | -6 | -7 | nt
Cc1ccc2c(c1)C1NC(=S)NC(C)(O2)C1C(=O)Nc1ccc(Cl)cc1 (stereo unspecified) | 1 | 11 | 44 | 7 | -21 | -1 | nt
O=C(COc1ccccc1F)OCC(=O)c1ccc([N+](=O)[O-])cc1 | nt | nt | 88* | -4 | -12 | nt | 52* | Diaph ctr 10uM=19;Diaph ctr 30uM=-1
CC1(OC(=O)C2CCCC2)C(=O)C=C2C=C(c3ccsc3)N(C3CCCC3)C=C2C1=O (stereo unspecified) | 4 | nt | 63* | 25 | -32 | 7 | 38
C=CCn1c(SCC(=O)Nc2sccc2C(N)=O)nc2ccc(Cl)cc2c1=O | -20 | -2 | 22 | 19 | 1 | -6 | nt
C=C(CN(C)C)C(=O)c1cc(C)ccc1C | nt | nt | 79* | nt | nt | nt | 47
COc1ccc(-c2nn(-c3ccccc3)cc2/C=N/NC(=O)c2ccc3c(c2)OCO3)cc1 | -15 | 6 | nt | 6 | -8 | -8 | nt
O=C(Nc1ccccc1C(=O)N/N=C/c1ccco1)c1ccccc1Cl | -8 | -1 | 70* | -2 | 5 | 0 | 52* | Diaph ctr 10uM=52*;Diaph ctr 30uM=39
O=C(Nc1nnc(COc2ccc(Cl)cc2)s1)c1ccco1 | 10 | 22 | 66* | -2 | 10 | 4 | 36
C=CCn1c(SCC(=O)Nc2ccc(OC)cc2)nnc1-c1cnccn1 | -1 | -3 | 64* | -1 | 8 | 1 | 17
CSc1nc(=S)cc(C)[nH]1 | 5 | 43* | 70* | -13 | 20 | 3 | 18
C=CCn1c(SCC(=O)Nc2cc(C)cc(C)c2)nnc1-c1cnccn1 | 18 | 10 | 25 | -1 | 3 | 14 | nt
Cc1ccc(-c2c(C(=O)N/N=C/c3ccoc3)nnn2-c2nonc2N)cc1 | -6 | -7 | 28 | 6 | -12 | -8 | nt
Cc1c(CCOC(=O)C23CC4CC(CC(C)(C4)C2)C3)sc[n+]1CC(=O)c1ccccc1 | -8 | -1 | 10 | 19 | 29 | -2 | nt
